Blank lines part the entries; values can stand above or below the compound they belong to. Calls of active or inactive are those of the source. The calls are words filed in the database; no cut-off is given here.
Columns and labels:
[1] = target: T1, Proto-oncogene tyrosine-protein kinase Src (Homo sapiens, UniProt P12931)
[2] = target: T1, Proto-oncogene tyrosine-protein kinase Src; assay: Inhibition of Src kinase at 10 uM
Method in brief: (§1)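 Kinase reaction with ATP and specific substrate, incubated 1 h at room temperature with test compound (1% DMSO final). Protease solution then added, followed by stabilizer. Read-out by […] at 485/530 nm.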

[3] = Half life in Sprague-Dawley rat at 5 mg/kg, iv; format: ADME, organism-based; parameters: dose 5 mg/kg, route intravenous; conditions: in vivo
Method in brief: (§2)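 Single dose in Sprague–Dawley rats, iv or po. Rats fasted overnight before oral dosing and fed about 2 h after it; no fasting for iv. Approx. 0.3 mL blood drawn from the tail vein into heparin tubes at various times, then centrifuged to plasma and held at −80 °C. Compound measured by LCMS. t1/2 = 0.693/Ke; AUC by linear trapezoidal rule to 5 h plus extrapolation.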

SK-BR-3 = assay: Antiproliferative activity against human SKBR3 cells expressing HER2 at < 10 uM after 72 hrs by SRB assay; format: functional, cell-based
Method in brief: (§3)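 Cells seeded at 10,000–15,000 per well and held at 37 °C, 5% CO2. After 24 h compound added across a concentration range for 72 h. Cells then fixed with cold 10% TCA and stained with sulforhodamine B (0.4% in 1% acetic acid). Dye solubilized in 10 mM Tris base and absorbance read. GI50 from [(Ti−Tz)/(C−Tz)]×100 = 50. PC3 and SK-BR3 grown in RPMI 1640 with 10% FBS; A431 and MCF-7 in DMEM with 10% FBS.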

[4] = target: Vascular endothelial growth factor receptor 2 (Homo sapiens) (UniProt P35968); assay: Inhibition of VEGFR2 at 10 uM
Sequence of Vascular endothelial growth factor receptor 2 (Homo sapiens) (P35968 whole entry): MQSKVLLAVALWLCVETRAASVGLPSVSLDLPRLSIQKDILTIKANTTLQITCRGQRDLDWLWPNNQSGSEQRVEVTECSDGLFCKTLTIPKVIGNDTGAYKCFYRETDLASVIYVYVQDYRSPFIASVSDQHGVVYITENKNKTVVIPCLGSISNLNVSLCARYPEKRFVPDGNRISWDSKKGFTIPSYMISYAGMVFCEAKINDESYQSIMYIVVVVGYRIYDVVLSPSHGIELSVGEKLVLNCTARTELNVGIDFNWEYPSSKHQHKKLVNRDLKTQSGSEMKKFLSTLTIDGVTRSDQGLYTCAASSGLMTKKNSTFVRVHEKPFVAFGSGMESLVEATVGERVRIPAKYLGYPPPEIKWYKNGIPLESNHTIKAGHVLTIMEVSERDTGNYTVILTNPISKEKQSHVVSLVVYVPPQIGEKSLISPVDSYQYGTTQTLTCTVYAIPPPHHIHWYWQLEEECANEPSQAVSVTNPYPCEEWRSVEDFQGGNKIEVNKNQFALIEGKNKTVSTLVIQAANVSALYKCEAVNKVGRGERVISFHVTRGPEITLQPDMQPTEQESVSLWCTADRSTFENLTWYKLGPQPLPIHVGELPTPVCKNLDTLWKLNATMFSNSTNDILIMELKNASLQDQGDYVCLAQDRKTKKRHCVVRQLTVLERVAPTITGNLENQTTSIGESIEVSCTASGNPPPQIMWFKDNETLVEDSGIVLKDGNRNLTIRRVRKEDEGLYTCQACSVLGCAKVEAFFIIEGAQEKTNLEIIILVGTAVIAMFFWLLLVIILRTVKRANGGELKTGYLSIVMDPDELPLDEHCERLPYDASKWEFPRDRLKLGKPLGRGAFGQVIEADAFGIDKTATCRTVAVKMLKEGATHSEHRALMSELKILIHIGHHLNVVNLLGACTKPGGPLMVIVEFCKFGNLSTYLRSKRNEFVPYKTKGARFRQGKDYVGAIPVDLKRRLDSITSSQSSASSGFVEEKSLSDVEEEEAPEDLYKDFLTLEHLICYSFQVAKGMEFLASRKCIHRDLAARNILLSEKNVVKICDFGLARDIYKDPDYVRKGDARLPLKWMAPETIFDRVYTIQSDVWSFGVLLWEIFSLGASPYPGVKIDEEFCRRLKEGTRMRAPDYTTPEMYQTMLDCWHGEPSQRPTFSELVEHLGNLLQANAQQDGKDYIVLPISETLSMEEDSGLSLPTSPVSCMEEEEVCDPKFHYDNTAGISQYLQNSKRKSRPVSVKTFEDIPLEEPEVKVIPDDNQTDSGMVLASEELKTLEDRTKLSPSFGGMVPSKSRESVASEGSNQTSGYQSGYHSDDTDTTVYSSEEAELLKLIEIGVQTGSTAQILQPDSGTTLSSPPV
Method in brief: as §1

[5] = target: Ribosomal protein S6 kinase alpha-1 (Homo sapiens) (UniProt Q15418); assay: Inhibition of p90RSK phosphorylation in human A431 cells at 0.1 uM after 6 hrs by Western blot analysis; format: cell-based; conditions: A-431
Sequence of Ribosomal protein S6 kinase alpha-1 (Homo sapiens) (Q15418 whole entry): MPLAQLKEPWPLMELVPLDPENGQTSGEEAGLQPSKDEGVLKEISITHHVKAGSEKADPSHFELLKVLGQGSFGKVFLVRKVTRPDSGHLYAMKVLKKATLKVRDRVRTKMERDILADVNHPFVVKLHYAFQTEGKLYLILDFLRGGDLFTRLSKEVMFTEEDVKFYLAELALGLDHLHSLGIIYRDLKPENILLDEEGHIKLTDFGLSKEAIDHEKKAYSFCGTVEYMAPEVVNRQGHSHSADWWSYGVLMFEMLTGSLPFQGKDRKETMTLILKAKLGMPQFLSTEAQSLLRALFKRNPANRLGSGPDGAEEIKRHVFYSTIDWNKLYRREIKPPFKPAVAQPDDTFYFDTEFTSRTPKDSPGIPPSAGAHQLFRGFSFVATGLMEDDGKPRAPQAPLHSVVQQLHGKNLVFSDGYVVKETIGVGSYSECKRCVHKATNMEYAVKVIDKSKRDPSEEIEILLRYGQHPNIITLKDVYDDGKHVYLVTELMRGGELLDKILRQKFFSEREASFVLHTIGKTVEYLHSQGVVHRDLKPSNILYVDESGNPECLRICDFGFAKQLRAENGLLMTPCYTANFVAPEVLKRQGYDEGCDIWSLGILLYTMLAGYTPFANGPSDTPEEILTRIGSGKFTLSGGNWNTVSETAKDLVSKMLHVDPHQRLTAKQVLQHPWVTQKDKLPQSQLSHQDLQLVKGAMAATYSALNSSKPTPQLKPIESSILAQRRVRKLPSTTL
Method in brief: (§4)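 PC3 or A431 cells grown 48 h in 6 cm dishes, then exposed to 0.1 µM compound for varying times. Lysed on ice in Tris pH 7.5/NaCl/EDTA/Triton X-100/DTT/PMSF/glycerol with protease inhibitors, then spun. Protein measured by dye-binding assay. Run on 10% SDS-PAGE, blotted to PVDF, blocked 1 h in 5% milk, and probed for phospho and total ERK and p90RSK.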

[6] = target: Epidermal growth factor receptor (Homo sapiens, UniProt P00533)
Sequence of Epidermal growth factor receptor (P00533 whole entry): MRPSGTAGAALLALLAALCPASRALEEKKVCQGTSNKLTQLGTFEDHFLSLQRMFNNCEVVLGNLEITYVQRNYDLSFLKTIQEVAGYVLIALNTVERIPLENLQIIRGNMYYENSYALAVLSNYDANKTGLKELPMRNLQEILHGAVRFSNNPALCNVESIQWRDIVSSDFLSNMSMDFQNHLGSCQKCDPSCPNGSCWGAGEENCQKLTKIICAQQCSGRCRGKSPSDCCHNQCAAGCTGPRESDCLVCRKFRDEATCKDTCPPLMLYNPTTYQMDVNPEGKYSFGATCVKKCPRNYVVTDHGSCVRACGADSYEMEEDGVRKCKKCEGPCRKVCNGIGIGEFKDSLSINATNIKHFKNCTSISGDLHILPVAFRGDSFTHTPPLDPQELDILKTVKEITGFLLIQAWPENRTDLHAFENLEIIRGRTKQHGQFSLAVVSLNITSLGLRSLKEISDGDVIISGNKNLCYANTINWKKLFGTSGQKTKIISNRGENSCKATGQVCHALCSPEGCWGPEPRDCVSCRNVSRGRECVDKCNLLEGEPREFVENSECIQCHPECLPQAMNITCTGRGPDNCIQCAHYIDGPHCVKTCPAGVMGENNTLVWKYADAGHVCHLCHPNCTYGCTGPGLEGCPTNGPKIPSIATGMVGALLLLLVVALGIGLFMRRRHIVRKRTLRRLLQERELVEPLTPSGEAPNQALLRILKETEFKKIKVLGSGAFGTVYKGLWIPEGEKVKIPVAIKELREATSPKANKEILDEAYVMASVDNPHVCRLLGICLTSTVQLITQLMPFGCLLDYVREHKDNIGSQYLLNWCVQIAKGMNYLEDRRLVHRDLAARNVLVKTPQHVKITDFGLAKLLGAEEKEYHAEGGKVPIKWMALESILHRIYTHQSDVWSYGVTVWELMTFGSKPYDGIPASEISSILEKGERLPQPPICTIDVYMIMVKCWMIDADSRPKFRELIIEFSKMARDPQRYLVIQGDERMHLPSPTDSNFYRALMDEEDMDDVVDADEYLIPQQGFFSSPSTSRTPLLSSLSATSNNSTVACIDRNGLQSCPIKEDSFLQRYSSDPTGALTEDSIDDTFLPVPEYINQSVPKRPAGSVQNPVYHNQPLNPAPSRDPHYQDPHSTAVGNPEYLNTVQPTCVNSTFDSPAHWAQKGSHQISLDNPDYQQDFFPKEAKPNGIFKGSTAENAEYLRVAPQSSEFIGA

A-431 [7] = assay: Inhibition of ERK phosphorylation in human A431 cells at 0.1 uM by Western blot analysis; format: cell-based; conditions: TDE = time-dependent effect
Method in brief: as §4

PC-3 [8] = assay: Inhibition of ERK phosphorylation in human PC3 cells at 0.1 uM after 6 hrs by Western blot analysis; format: cell-based
Method in brief: as §4

[9] = target: Ribosomal protein S6 kinase alpha-1 (Homo sapiens) (UniProt Q15418); assay: Inhibition of p90RSK phosphorylation in human A431 cells at 0.1 uM by Western blot analysis; format: cell-based; conditions: A-431, TDE = time-dependent effect
Method in brief: as §4

[10] = AUC in Sprague-Dawley rat at 5 mg/kg, iv; format: ADME, organism-based; parameters: dose 5 mg/kg, route intravenous; conditions: plasma
Method in brief: as §2

[11] = target: Ribosomal protein S6 kinase alpha-1 (Homo sapiens) (UniProt Q15418); assay: Inhibition of p90RSK phosphorylation in human PC3 cells at 0.1 uM by Western blot analysis; format: cell-based; conditions: PC-3, TDE = time-dependent effect
Method in brief: as §4

[12] = target: Ribosomal protein S6 kinase alpha-1 (Homo sapiens) (UniProt Q15418); assay: Inhibition of p90RSK phosphorylation in human PC3 cells at 0.1 uM after 6 hrs by Western blot analysis; format: cell-based; conditions: PC-3
Method in brief: as §4

A-431 [13] = assay: Antiproliferative activity against human A431 cells after 72 hrs by SRB assay; format: functional, cell-based
Method in brief: as §3

PC-3 [14] = assay: Antiproliferative activity against human PC3 cells after 72 hrs by SRB assay; format: functional, cell-based
Method in brief: as §3

[15] = Cmax in Sprague-Dawley rat at 5 mg/kg, iv; format: ADME, organism-based; parameters: dose 5 mg/kg, route intravenous; conditions: in vivo
Method in brief: as §2

[16] = Tmax in Sprague-Dawley rat at 5 mg/kg, iv; format: ADME, organism-based; parameters: dose 5 mg/kg, route intravenous; conditions: in vivo
Method in brief: as §2

A-431 [17] = assay: Inhibition of EGF-stimulated tyrosine phosphorylation in human A431 cells
[18] = Tmax in Sprague-Dawley rat plasma at 10 mg/kg, iv and po; format: ADME, organism-based; parameters: dose 10 mg/kg, route oral
MCF7 = assay: Antiproliferative activity against human MCF7 cells at < 10 uM after 72 hrs by SRB assay; format: functional, cell-based
Method in brief: as §3

[19] = Oral bioavailability in Sprague-Dawley rat at 10 mg/kg, po; format: ADME, organism-based; conditions: in vivo
Method in brief: as §2

A-431 [20] = assay: Inhibition of ERK phosphorylation in human A431 cells at 0.1 uM after 6 hrs by Western blot analysis; format: cell-based
Method in brief: as §4

[21] = Cmax in Sprague-Dawley rat at 10 mg/kg, po; format: ADME, organism-based; parameters: dose 10 mg/kg, route oral; conditions: in vivo
Method in brief: as §2

Rattus norvegicus = assay: Cmax in Sprague-Dawley rat plasma at 10 mg/kg, iv and po; format: ADME, organism-based; parameters: dose 10 mg/kg, route oral; conditions: in vivo
[22] = Half life in Sprague-Dawley rat at 10 mg/kg, po; format: ADME, organism-based; parameters: dose 10 mg/kg, route oral; conditions: in vivo
Method in brief: as §2

PC-3 [23] = assay: Inhibition of ERK phosphorylation in human PC3 cells at 0.1 uM by Western blot analysis; format: cell-based; conditions: TDE = time-dependent effect
Method in brief: as §4

[24] = AUC in Sprague-Dawley rat at 10 mg/kg, po; format: ADME, organism-based; parameters: dose 10 mg/kg, route oral; conditions: plasma
Method in brief: as §2

[25] = Tmax in Sprague-Dawley rat at 10 mg/kg, po; format: ADME, organism-based; parameters: dose 10 mg/kg, route oral; conditions: in vivo
Method in brief: as §2

T1 sequence (P12931 2-536 limits assumed): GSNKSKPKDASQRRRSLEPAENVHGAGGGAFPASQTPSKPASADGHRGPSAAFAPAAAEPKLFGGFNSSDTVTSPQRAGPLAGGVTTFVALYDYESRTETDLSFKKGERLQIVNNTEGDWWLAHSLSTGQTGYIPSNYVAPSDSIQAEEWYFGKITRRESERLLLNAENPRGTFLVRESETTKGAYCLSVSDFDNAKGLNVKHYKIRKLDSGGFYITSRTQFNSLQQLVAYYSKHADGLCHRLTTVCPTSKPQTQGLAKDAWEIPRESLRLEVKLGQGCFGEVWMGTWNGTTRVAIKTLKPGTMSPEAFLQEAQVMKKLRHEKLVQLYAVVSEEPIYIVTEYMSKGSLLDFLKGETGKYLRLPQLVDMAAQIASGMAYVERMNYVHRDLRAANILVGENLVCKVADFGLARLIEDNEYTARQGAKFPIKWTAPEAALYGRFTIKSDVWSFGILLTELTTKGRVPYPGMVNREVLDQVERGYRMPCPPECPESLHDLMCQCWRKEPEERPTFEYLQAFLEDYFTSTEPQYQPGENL

IC50 [1]: 300 nM | Activity [2]: Active
SMILES: COCCOc1cc2ncnc(Nc3ccc(F)c(Cl)c3)c2cc1NC(=O)[C@@H]1CCCN1

Activity [2]: Active
SMILES: CN(C)CCC(=O)Nc1cc2c(Nc3ccc(F)c(Cl)c3)ncnc2cc1OCCCN1CCOCC1

Activity [2]: Active
SMILES: C=CC(=O)Nc1cc2c(Nc3cc(OC)c(Cl)cc3OC)ncnc2cc1OCC1CCN(C)CC1

Activity [2]: Active
SMILES: CCN1CCN(Cc2ccc(-c3cc4c(N[C@@H](C)c5ccccc5)ncnc4[nH]3)cc2)CC1

half-life [3]: 6.1 h | Activity [4]: inactive | Activity [5]: Active | IC50 [6]: 7130 nM | Activity [9]: tde | AUC [10]: 2400 ng·h/mL | Activity [11]: tde | Activity [12]: Active | Cmax [15]: 2010 nM | Tmax [16]: 4.8 min | IC50 (A-431 [17]): 780 nM | Tmax [18]: 1 h | bioavailability [19]: 20.4% | Cmax [21]: 120 nM | Cmax (Rattus norvegicus): 400 nM | half-life [22]: 5.4 h | IC50 [1]: 89 nM | AUC [24]: 1240 ng·h/mL | Tmax [25]: 4 h
SMILES: COCCOc1cc2ncnc(Nc3c(Cl)ccc4c3OCO4)c2cc1NC(=O)[C@@H]1CCCN1
Activity (SK-BR-3): inactive | Activity (A-431 [7]): tde | Activity (PC-3 [8]): Active | Activity (A-431 [13]): Dose-dependent effect | Activity (PC-3 [14]): Dose-dependent effect | Activity (MCF7): inactive | Activity (A-431 [20]): Active | Activity (PC-3 [23]): tde
